Compound activity as filed in PubChem BioAssay.
Hits are enriched below; roughly 3.2% of the tested compounds scored in any of these assays.
SMARCA2 act – activators of SMARCA2 function | MG213 cells, MMTV-luciferase reporter, dexamethasone, overnight | activation, % at 9.1 µM | hit rate 1% among 370,000 | AID 652017; in the data active = activation above about 7.8%;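 also: 0% = vehicle wells and 100% = reference activator wells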
DAX1 inh-1 – inhibits human nuclear receptor DAX1. hit rate 0.99% among 340,000. inhibition, % at 6.75 µM. HEK293 Gal4-DAX1 luciferase reporter, luminescence. P51843;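 active = inhibition above the mean over all tested compounds plus 3 SD, cut at about 4.2% in these data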;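 also: 0% = DAX1-transfected cells with DMSO and 100% = empty-vector control cells with DMSO; inhibition shows as a rise in luminescence from relieved DAX1 repression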
DAX1 inh-2 – DAX1 (NR0B1) inhibition, primary screen; HEK293T StAR-luciferase reporter, SF-1/DAX-1 repression relief; inhibition, % at 6.8 µM; hit rate 1.1% among 370,000; AID 652010;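 active = inhibition above the mean over all tested compounds plus 3 SD, cut at about 3.6% in these data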;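 also: 0% = DAX-1 cells with DMSO and 100% = cells lacking DAX-1 with DMSO; higher inhibition means more luminescence from relief of DAX-1 repression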
NR2E3 ag-1 – activates human NR2E3 receptor; CHO-S Gal4-NCOR/VP16-NR2E3 two-hybrid, luciferase; inhibition of corepressor binding, % at 3.98 µM; hit rate 0.35% among 360,000;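 active = inhibition above the mean of all tested compounds plus 3 SD, cut at about 70% in these data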;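 also: 0% = DMSO with NR2E3 transfected cells and 100% = cells lacking NR2E3 construct; higher means lower luciferase signal from less NR2E3 corepressor binding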
Target sequence (Q9Y5X4 whole entry, looked up, the tested form may be a part): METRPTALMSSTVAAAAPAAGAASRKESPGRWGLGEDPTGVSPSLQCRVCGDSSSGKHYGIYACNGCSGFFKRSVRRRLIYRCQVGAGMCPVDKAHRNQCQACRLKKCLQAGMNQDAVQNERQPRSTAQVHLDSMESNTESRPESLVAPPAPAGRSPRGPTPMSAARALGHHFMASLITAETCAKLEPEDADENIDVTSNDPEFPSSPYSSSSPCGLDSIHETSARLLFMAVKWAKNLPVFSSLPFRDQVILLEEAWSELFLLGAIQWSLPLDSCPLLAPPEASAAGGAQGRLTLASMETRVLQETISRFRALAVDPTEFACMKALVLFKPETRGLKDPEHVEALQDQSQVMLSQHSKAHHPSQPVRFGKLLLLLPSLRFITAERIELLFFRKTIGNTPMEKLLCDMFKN
GASC-1 inh – inhibitors of human GASC-1 (JMJD2C) demethylase. Q9H3R0. GST-JMJD2C(1-420) H3K9me3 demethylation, DELFIA europium. inhibition, % at 2.35 µM. hit rate 0.069% among 330,000;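 active = more than half of a compound's replicate wells show inhibition beyond 50%, single wells judged on their own value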;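 also: signal counts dimethyl H3K9 product captured on neutravidin plate; 0% = median of DMSO wells and 100% = 0.3 times that DMSO median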
NR2E3 ag-2 – NR2E3 (human) agonism | Q9Y5X4 | GST-NR2E3/biotin-RetCOR TR-FRET, 1536-well | inhibition of corepressor binding, % at 4.78 µM | hit rate 0.12% among 320,000 | AID 2300;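 active = percent inhibition above the cutoff of mean plus 3 SD of all tested compounds, set per screening campaign, cut at about 20% in these data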;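 also: 0% = DMSO wells and 100% = biotin wells as full block of FRET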
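Assay system: NR2E3–RetCOR corepressor complex. Quantity: 1.35 nM GST-NR2E3. Buffer or medium: pH 7.5 Tris-based buffer. Reagent: biotinylated RetCOR corepressor at 7 nM final. Schedule: 5 h at 4 °C. Detection: TR-FRET, emission read at 617 and 671 nm. Replicates: one well per compound, singlicate testing.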
SMARCA2 act conf – SMARCA2 activation, confirmation screen; shares compounds with SMARCA2 act; MG213 cells, MMTV-luciferase with dexamethasone, luminescence, overnight; MG213 cells expressing E1A, Rb sequestered; DMSO wells 0%, reference activator 100%; activation, % at 9.1 µM; hit rate 30% among 3,500; AID 652260;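 active = activation above its plate's cutoff, the mean activation of tested wells plus 3 SD, cut at about 7.9% in these data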
GAL4-VP16 Luc – GAL4-VP16 reporter activation counter-screen; hit rate 41% among 3,500; shares compounds with SMARCA2 act; HEK293 GAL4-VP16 pG5luc reporter, luciferase luminescence; scaled: DMSO wells 0%, SAHA wells 100%; activation, % at 9.1 µM;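 active = activation above the solvent-only control well mean plus 3 SD, averaged across control plates, cut at about 5.2% in these data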
* = called active by the depositor; . = no result given.

SMILES	SMARCA2 act	DAX1 inh-1	DAX1 inh-2	NR2E3 ag-1	GASC-1 inh	NR2E3 ag-2	SMARCA2 act conf	GAL4-VP16 Luc
COc1ccccc1NC(=O)CCN1C(=O)c2ccccc2C1=O	9.5*	-0.2	-0.1	-6.6	-10.3	0.7	-3.5	-1.1
Cc1ccc(NC(=O)C2CCCC2)c(Br)c1	-4.9	2.2	-0.2	-4.0	4.2	5.0	.	.
CC12CCC(c3c(C(=O)O)nn(-c4ccccc4)c31)C2(C)C (stereo not drawn)	9.4*	1.0	0.7	10.1	-0.4	-2.5	-2.2	0.0
CCOC(=O)CC[C@@H]1CC[C@]2(CCCN(Cc3cccs3)C2)O1	1.0	.	1.0	.	.	.	.	.
COc1ccccc1OCCSc1nnnn1C1CCCCC1	3.4	0.3	0.6	-73.0	7.1	-1.7	.	.
C=CCn1c(-c2cccnc2Cl)nc2ccccc21	2.0	0.3	-0.5	17.2	-4.8	4.1	.	.
C=CCN1C(=O)[C@H](CC(=O)NCCC(C)C)[C@@]2(C(=O)OCC)CCCC=C12	-1.7	.	-0.1	.	.	.	.	.
CCOc1ccc(C2CC=C(C(=O)O)CN2S(=O)(=O)c2ccc(C)cc2)cc1 (stereo not drawn)	1.4	.	0.4	.	.	.	.	.
O=C(/C=C\c1ccc(-c2ccccc2)o1)c1ccccc1	8.2*	-0.7	0.6	0.8	4.3	1.5	16.1*	8.1*
CCOC(=O)[C@]12CCCC3=C1N(CCC3)C(=O)[C@@H](CC(=O)NCC1CCCCC1)C2	-3.1	.	-0.5	.	.	.	.	.
Cn1c2ccccc2c(=O)c2ccc(C#CC3(N)CCCCC3)cc21	19.0*	2.1	1.8	-35.0	-2.0	4.8	43.8*	19.2*
CCOC(=O)[C@]12CCCC=C1N(CCCOC)C(=O)[C@@H]2CC(=O)NCc1ccc(C)o1	-2.9	.	0.1	.	.	.	.	.
O=C(Nc1nc(-c2ccc(F)cc2)cs1)C1CCN(C(=O)c2ccc(F)cc2)CC1	-4.1	-4.0	-7.7	0.7	5.5	-0.9	.	.
Cc1noc(NS(=O)(=O)c2ccc(N/C=C\C(=O)c3ccc(F)cc3)cc2)c1C	10.4*	.	1.8	-39.8	-10.0	3.4	4.5	1.0
COc1cc(-c2ccc(=O)[nH]n2)ccc1OC(F)F	8.1*	0.1	1.7	4.1	-0.6	2.0	15.3*	3.0
O=C(COc1ccccc1Cl)OCC(=O)N1CCN(S(=O)(=O)c2ccccc2)CC1	10.9*	0.3	-0.2	-0.5	10.3	-2.4	-1.7	-0.4
O=C(CSc1nnc(-c2ccccc2)n1-c1ccc(Cl)cc1)Nc1ccc2cn[nH]c2c1	4.5	.	-1.2	.	.	.	.	.
COc1ccccc1C(=O)Nc1nsc(-c2ccccc2)n1	8.8*	3.0	2.6	-91.4	-3.6	-2.7	13.4*	15.2*
COc1ccc(NC(=O)C[C@H]2C(=O)N(C3CCCCC3)C[C@@H]2CSC)cc1	8.3*	0.3	-0.4	-14.0	.	.	-1.9	1.3
O=[N+]([O-])c1cccc(-c2ccc(/C=N/Nc3nc(N4CCCCC4)nc(N4CCCCC4)n3)o2)c1	8.9*	0.0	-0.1	-9.3	-16.0	2.9	-5.2	0.1
CCCNCc1cc(Cl)c(OCC)c(Cl)c1	9.1*	-1.0	-0.7	3.1	-1.0	-2.1	-3.9	-1.4
C=CCN1C(C(=O)OC)CN(Cc2cn(Cc3ccc(OC)cc3)nn2)CCS1(=O)=O (stereo not drawn)	-2.4	.	0.7	.	.	.	.	.
O=C(COC(=O)c1ccccc1NS(=O)(=O)c1cccs1)NCC12CC3CC(CC(C3)C1)C2	8.9*	-0.5	-0.1	-4.7	-8.9	-0.1	-0.9	1.2
COc1cc2cnc(-c3ccsc3)cc2cc1OC	3.4	1.4	-0.1	-9.7	.	.	.	.
c1cc(-c2cc3cc4c(cc3cn2)OCO4)cs1	8.9*	1.4	1.9	-74.2	5.0	.	3.3	7.9*
